Data on five compounds can be found in ChEMBL document CHEMBL1130822, “Synthesis and biological evaluation of new tetrahydronaphthalene derivatives as thromboxane receptor antagonists” (Bioorg Med Chem Lett, 1998).

For one assay, the species on record is Cavia porcellus. Briefly: Compound was tested for inhibition of U-46,619 induced increase in tracheal pressure of guinea pigs. Type of assay: functional, Trachea. The note with it: for ED50: Cavia porcellus, Trachea, read-out: ID50. Put shortly: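 Compound given i.v. to guinea pigs; tracheal pressure rise evoked with U46619 by the Konzett–Rossler technique; ID50 expressed in μg/kg.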

Another assay is filed under the species Homo sapiens. The experiment in a line: Compound was tested for inhibition of U-46,619 induced aggregation of human platelets. It is filed as functional. In short, it runs like this:
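Human platelet-rich plasma aggregated with the TP-receptor agonist U46619, with and without compound; inhibition of aggregation measured and IC50 expressed in μM.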

The species entered for another assay is Oryctolagus cuniculus. The experiment in a line: Compound was tested for inhibition of U-46,619 induced contraction of isolated rabbit saphenous vein. The note with it: for Kb: Oryctolagus cuniculus, Saphenous vein, read-out: pA2 (converted). Type of assay: functional. In short, it runs like this: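 Isolated rabbit saphenous vein rings contracted with increasing U46619 concentrations in the absence or presence of compound; antagonism quantified as pA2 values.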

As for `Cc1ccc2c(c1CCC(=O)O)CCC(NS(=O)(=O)c1ccc(Cl)cc1)C2` (stereo in doubt), the ID50 in the assay filed under Cavia porcellus was found to be 0.035 mg/kg. Further, in the assay filed under Homo sapiens, the IC50 was 230 nM.

For the compound `O=C(O)CCn1c2c(c3ccccc31)CC(NS(=O)(=O)c1ccc(F)cc1)CC2` (single isomer, unassigned) [RAMATROBAN], the ED50 in the assay listed under Cavia porcellus stood at 0.017 mg/kg. The same compound gave an IC50 in the assay listed under Homo sapiens (Homo sapiens) of 380 nM. For the same compound, the Kb in the assay filed under Oryctolagus cuniculus is 12.6 nM.

`O=C(O)CC/C=C\C[C@@H]1CO[C@H](c2ccccc2Cl)O[C@@H]1c1ccccc1O`: in the assay listed under Cavia porcellus, the ED50 was found to be 0.0007 mg/kg. This compound also displayed a 50% inhibitory concentration (IC50) in the assay listed under Homo sapiens (Homo sapiens) of 13 nM. The Kb in the assay listed under Oryctolagus cuniculus was 2.51 nM.

Turning to `Cc1ccc2c(c1CCC(=O)O)CCC(NS(=O)(=O)c1ccc(Cl)cc1)C2` (stereo in doubt; 2a), the ID50 in the assay filed under Cavia porcellus was determined as 0.031 mg/kg. Also, in the assay filed under Homo sapiens, the IC50 was determined as 330 nM. Further, the pA2 in the assay listed under Oryctolagus cuniculus worked out at 8.9.

For the compound `Cc1ccc2c(c1CCC(=O)O)CCC(NS(=O)(=O)c1ccc(Cl)cc1)C2` (stereo in doubt; 2a (l)), in the assay filed under Cavia porcellus, the ID50 stood at 0.015 mg/kg. For the same compound, the midpoint of inhibition in the assay listed under Homo sapiens, the IC50, lay at 780 nM. Further, the pA2 in the assay filed under Oryctolagus cuniculus was found to be 8.2.

One may read the IC50 as the point on the concentration scale where inhibition reaches its midpoint. Low readings indicate inhibition by little substance, high ones a need for much substance. The pA2 is a measure of antagonist potency on a negative log scale. A lower pA2 goes with lower antagonist potency.
